Measurements from different studies.
Each line is one published result; the experiments were not run side by side.
Read-out: enzyme activity
ABL1: Tyrosine-protein kinase ABL1 (ABL1, Homo sapiens, UniProt P00519)

| SMILES | target | action | technique | concentration | remaining activity [%] |
| --- | --- | --- | --- | --- | --- |
| CCN(CC)c1ccc(C2=NNC(=O)CC2C)cc1[N+](=O)[O-] (centres unmarked) | ABL1 | inhibitor | – | 10 µM | 87 |
| CC(C)(C)c1nc(-c2cccc(NS(=O)(=O)c3c(F)cccc3F)c2F)c(-c2ccnc(N)n2)s1 | ABL1 | inhibitor | radiometric | 1 µM | 94 |
| CCCOc1ccc(OC)c(F)c1C(=O)c1ccc(C(=O)N[C@@H]2CNC[C@H]2NC(=O)c2ccc3[nH]ncc3c2)cc1 | Tyrosine-protein kinase ABL1 (ABL1, Homo sapiens, UniProt P00519, Q252H) | inhibitor | – | 10 µM | 76 |
| Cc1[nH]c(/C=C2\C(=O)Nc3ccc(F)cc32)c(C)c1C(=O)N[C@H]1CCN(C(=O)N(C)C)C1 | ABL1 | inhibitor | – | 1 µM | 107 |
| COc1cc(Nc2cnc(C#N)c(O[C@H](C)CN(C)C)n2)ncc1-c1cnn(C)c1 | ABL1 | inhibitor | radiometric | 1 µM | 83 |
| Cc1ccc(NC(=O)c2ccc(C)c(C(F)(F)F)c2)cc1C#Cc1nn(C2CCC(O)CC2)c2ncnc(N)c12 (centres unmarked) | Tyrosine-protein kinase ABL1 (ABL1, Homo sapiens, UniProt P00519, M351T) | – | – | 10 µM | 0 |
| O=C(Nc1cnn(-c2csc(C(=O)NC3COC3)c2)c1)Nc1ccccc1Cl | ABL1 | inhibitor | – | 5 µM | 83.4 |
| Cc1cnc(NC2CCOCC2)nc1-n1cnc(C(=O)NC(CN)c2cc(F)cc(Cl)c2)c1 (centres unmarked) | ABL1 | inhibitor | radiometric | 1 µM | 103 |
